Reference: ChEMBL document CHEMBL1148136, “Induction of quinone reductase by withanolides” (J Nat Prod, 2002)

What was measured:
[1] = Chemoprevention index, ratio of IC50 for mouse Hepa-1c1c7 cells to drug level required to induce 4-fold increase in quinone reductase activity in mouse Hepa-1c1c7 cells; assay type: functional
Summary of the method: (§1)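 Hepa 1c1c7 cells seeded at 4000 cells/mL, grown 24 h at 37 °C under CO2, then medium changed. Compounds added in 10% DMSO, serially diluted over 0.15-20 µg/mL, and incubated a further 48 h. QR measured as NADPH-dependent, menadiol-mediated MTT reduction to formazan. Protein by crystal violet at 595 nm in duplicate plates. Specific activity expressed relative to solvent control. CD = concentration giving 2-fold activity, CQ = 4-fold. CI = IC50/CD or IC50/CQ.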

[2] = Chemoprevention index, ratio of IC50 for mouse Hepa-1c1c7 cells to drug level required to double specific quinone reductase activity in mouse Hepa-1c1c7 cells; assay type: functional; summary of the method: as §1
[3] = Growth inhibition of mouse Hepa-1c1c7 cells by crystal violet staining; assay type: cell-based; settings: for IC50: Mus musculus, Hepa-1c1c7; for Activity: mouse, hepa-1c1c7
Summary of the method: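 Hepa 1c1c7 cells seeded at 4000 cells/mL and grown 24 h at 37 °C, then medium changed. Compounds added in 10% DMSO, serially diluted over 0.15-20 µg/mL, and exposed 48 h. Viability read by crystal violet staining at 595 nm. IC50 taken as the half-maximal inhibitory concentration of cell viability.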

## CC(=O)O[C@H]1C=CC(=O)[C@]2(C)[C@H]3CC[C@]45C(O)O[C@@](C)([C@H]6C[C@H](C)[C@@H](C)C(=O)O6)[C@H]4CC[C@H]5[C@@H]3C[C@H]3O[C@]132 (stereo partly specified)
[1]
  Ratio: >1.4
[2]
  Ratio: >1.4
[3]
  IC50: 0.39 µM

## CC(=O)O[C@H]1C=CC(=O)[C@@]2(C)C1=C[C@H](OC(C)=O)[C@@H]1[C@@H]2CC[C@]2(C)[C@@H]([C@@](C)(O)[C@H]3CC(C)=C(C)C(=O)O3)CC[C@@H]12
[2]
  Ratio: >3
[3]
  IC50: 0.81 µM

## CC(=O)O[C@@H]1[C@H]2[C@@H]3CC[C@H]([C@@](C)(O)[C@H]4CC(C)=C(C)C(=O)O4)[C@@]3(C)CC[C@@H]2[C@@]2(C)C(=O)C=C[C@H](OC(C)=O)[C@]23O[C@H]13
[2]
  Ratio: 1.3
[3]
  IC50: 0.33 µM

## CC(=O)O[C@H]1C=CC(=O)[C@]2(C)[C@H]3CC[C@]45C(=O)O[C@@](C)([C@H]6C[C@H](C)[C@@H](C)C(=O)O6)[C@H]4CC[C@H]5[C@@H]3C[C@H]3O[C@]132
[1]
  Ratio: >1.5
[2]
  Ratio: >1.5
[3]
  IC50: 0.42 µM

## CC1=C(C)C(=O)O[C@@H]([C@](C)(O)[C@H]2CC[C@H]3[C@@H]4[C@@H](O)C=C5[C@@H](O)C=CC(=O)[C@]5(C)[C@H]4CC[C@]23C)C1
[1]
  Ratio: 0.62
[2]
  Ratio: 3.5
[3]
  IC50: 1.66 µM

## CC(=O)C1=CC[C@H]2[C@@H]3[C@@H]4O[C@@H]4[C@@]4(O)CC=CC(=O)[C@]4(C)[C@H]3CC[C@]12C
[2]
  Ratio: >1.7
[3]
  IC50: > 58.4 µM

## CC1=C(C)C(=O)O[C@@H]([C@@H](C)[C@H]2[C@@H](O)C[C@H]3[C@@H]4C[C@H]5O[C@]56[C@@H](O)C=CC(=O)[C@]6(C)[C@H]4CC[C@]23C)C1
[1]
  Ratio: 1.3
[2]
  Ratio: >2.1
[3]
  IC50: 0.66 µM

## CC1=C(C)C(=O)O[C@@H]([C@](C)(O)[C@H]2CC[C@H]3[C@@H]4C[C@H]5O[C@]56[C@@H](O)C=CC(=O)[C@]6(C)[C@H]4CC[C@]23CO)C1
[1]
  Ratio: 3.5
[2]
  Ratio: 7.2
[3]
  IC50: 1.93 µM

## CC1=C(C)C(=O)O[C@@H]([C@](C)(O)[C@H]2CC[C@H]3[C@@H]4[C@@H](O)[C@H]5O[C@]56[C@@H](O)C=CC(=O)[C@]6(C)[C@H]4CC[C@]23C)C1
[2]
  Ratio: 2.5
[3]
  IC50: 1.27 µM

## CC(=O)O[C@H]1C=CC(=O)[C@]2(C)[C@H]3CC[C@]45C(=O)O[C@@](C)([C@H]6CC(C)=C(C)C(=O)O6)[C@H]4CC[C@H]5[C@@H]3C[C@H]3O[C@]132
[1]
  Ratio: >2
[2]
  Ratio: >2
[3]
  IC50: 0.57 µM

## CC(=O)O[C@@H]1O[C@@](C)([C@H]2CC(C)=C(C)C(=O)O2)[C@H]2CC[C@H]3[C@@H]4CC=C5[C@@H](OC(C)=O)C=CC(=O)[C@]5(C)[C@H]4CC[C@]123
[3]
  IC50: 5.1 µM

## C[C@H]1C[C@H]([C@](C)(O)[C@H]2CC[C@H]3[C@@H]4C[C@H]5O[C@]56[C@@H](O)C=CC(=O)[C@]6(C)[C@H]4CC[C@]23C)OC(=O)[C@@H]1C
[1]
  Ratio: 1.4
[2]
  Ratio: 7.8
[3]
  IC50: 5.5 µM

## CC1=C(C)C(=O)O[C@@H](/C(C)=C2\[C@@H](O)C[C@H]3[C@@H]4[C@@H]5O[C@@H]5[C@@]5(O)CC=CC(=O)[C@]5(C)[C@H]4CC[C@]23C)C1 [EXODECONOLIDE A]
[2]
  Ratio: >2.7
[3]
  IC50: > 42.7 µM

## CC1=C(C)C(=O)O[C@@H](/C(C)=C2\[C@H](O)C[C@H]3[C@@H]4[C@@H]5O[C@@H]5[C@@]5(O)CC=CC(=O)[C@]5(C)[C@H]4CC[C@]23C)C1 [EXODECONOLIDE B]
[2]
  Ratio: >2.6
[3]
  IC50: > 42.7 µM

## CC1=C(C)[C@]2(OC1=O)C(=O)C(C)=C1CC[C@H]3[C@@H]4C[C@H]5O[C@]56CC=CC(=O)[C@]6(C)[C@H]4C[C@@]2(O)[C@]13C [JABOROSALACTONE 1]
[1]
  Ratio: 6.3
[2]
  Ratio: 28.9
[3]
  IC50: 8.08 µM

## CC1=C(C)[C@]2(OC1=O)[C@H](O)[C@@H](C)[C@]1(O)CC[C@H]3[C@@H]4C[C@@H](O)[C@@]5(Cl)CC=CC(=O)[C@]5(C)[C@H]4C[C@@]2(O)[C@@]31C [JABOROSALACTONE 10]
[2]
  Ratio: >5.2
[3]
  IC50: > 38 µM

## CO[C@]12CC=CC(=O)[C@]1(C)[C@H]1C[C@@]3(O)[C@@]4(C)[C@@H](CC[C@@]4(O)[C@H](C)[C@@H](O)[C@]34OC(=O)C(C)=C4C)[C@@H]1C[C@H]2O [JABOROSALACTONE 12]
[2]
  Ratio: >4.2
[3]
  IC50: > 39 µM

## CC1=C(CO)C(=O)O[C@@H]([C@@H](C)[C@H]2CC[C@H]3[C@@H]4C[C@H]5O[C@]56CC=CC(=O)[C@]6(C)[C@H]4CC[C@]23C)C1 [JABOROSALACTONE A]
[1]
  Ratio: 2.7
[2]
  Ratio: 6.3
[3]
  IC50: 1.83 µM

## CC1=C(CO)C(=O)O[C@@H]([C@@H](C)[C@H]2CC[C@H]3[C@@H]4C[C@@H](O)[C@@]5(O)CC=CC(=O)[C@]5(C)[C@H]4CC[C@]23C)C1 [JABOROSALACTONE D]
[2]
  Ratio: >1.7
[3]
  IC50: > 42.3 µM

## CC1=C(C)C(=O)O[C@@H]([C@@H](C)[C@@]2(O)CC[C@H]3[C@@H]4C[C@H]5O[C@]56CC=CC(=O)[C@]6(CO)[C@H]4CC[C@@]32C)C1 [JABOROSALACTONE L]
[3]
  Activity: Not Active

## CC1=C(C)C(=O)O[C@@H]([C@@H](C)[C@@]2(O)CC[C@H]3[C@@H]4C[C@H]5O[C@]56CCCC(=O)[C@]6(CO)[C@H]4CC[C@@]32C)C1 [JABOROSALACTONE O]
[2]
  Ratio: >27.8
[3]
  IC50: > 42.3 µM

## CC1=C(C)C(=O)O[C@@H]([C@@H]2CO[C@@]3(O)C[C@H]4[C@@H](C[C@@H](O)[C@@]5(O)CC=CC(=O)[C@]45C)[C@@H]4CC[C@]2(O)[C@]43C)C1 [JABOROSALACTONE S]
[3]
  IC50: > 39.8 µM

## C[C@@H](c1ccc2c(c1)CC[C@H]1[C@H]2C[C@@H]2O[C@@]23CC=CC(=O)[C@]13C)[C@@H]1C[C@@H]2O[C@@H]2[C@H](O)O1 [SALPICHROLIDE A]
[2]
  Ratio: >4
[3]
  IC50: > 42.9 µM

## C[C@@H](c1cc(O)c2c(c1)CC[C@H]1[C@H]2C[C@@H]2O[C@@]23CC=CC(=O)[C@]13C)[C@@H]1C[C@@H]2O[C@@H]2[C@H](O)O1 [SALPICHROLIDE G]
[2]
  Ratio: >3.7
[3]
  IC50: > 42.9 µM

## C[S+]([O-])CCCCN=C=S (stereo unspecified) [SULFORAPHANE]
[1]
  Ratio: 1.1
[2]
  Ratio: 23.9

## CC1=C(C)C(=O)O[C@@H]([C@@H](C)[C@H]2CC[C@H]3[C@@H]4[C@@H]5O[C@@H]5[C@@]5(O)CC=CC(=O)[C@]5(C)[C@H]4C[C@H](O)[C@]23C)C1 [WITHAFEROXOLIDE]
[2]
  Ratio: >2.9
[3]
  IC50: > 42.5 µM

## CC1=C(C)C(=O)O[C@@H]([C@](C)(O)[C@H]2CC[C@H]3[C@@H]4[C@@H]5O[C@@H]5[C@@]5(O)CC=CC(=O)[C@]5(C)[C@H]4CC[C@]23C)C1 [WITHANOLIDE A]
[3]
  IC50: > 42.5 µM

## CC1=C(C)C(=O)O[C@@H]([C@@H](C)[C@@]2(O)CC[C@H]3[C@@H]4[C@@H]5O[C@@H]5[C@@]5(O)CC=CC(=O)[C@]5(C)[C@H]4CC[C@@]32C)C1 [WITHANONE]
[3]
  Activity: Not Active

## CC1=C(C)C(=O)O[C@@H]([C@]2(C)OC(O)[C@]34CC[C@H]5[C@@H](C[C@H]6O[C@]67[C@@H](O)C=CC(=O)[C@]57C)[C@@H]3CC[C@H]24)C1 (stereo partly specified) [WITHAPHYSALIN F]
[3]
  IC50: 4.15 µM

## CC1=C(C)C(=O)O[C@@H]([C@]2(C)OC(O)[C@]34CC[C@H]5[C@@H](CC=C6[C@@H](O)C=CC(=O)[C@@]65C)[C@@H]3CC[C@H]24)C1 (stereo partly specified) [WITHAPHYSALIN G]
[2]
  Ratio: 19.3
[3]
  IC50: 9.83 µM

## CO[C@@H]1O[C@@](C)([C@H]2CC(C)=C(C)C(=O)O2)[C@H]2CC[C@H]3[C@@H]4CC=C5[C@@H](O)C=CC(=O)[C@]5(C)[C@H]4CC[C@]123 [WITHAPHYSALIN H]
[2]
  Ratio: 10
[3]
  IC50: 5.21 µM

## CO[C@H]1O[C@@](C)([C@H]2CC(C)=C(C)C(=O)O2)[C@H]2CC[C@H]3[C@@H]4CC=C5[C@@H](O)C=CC(=O)[C@]5(C)[C@H]4CC[C@]123 [WITHAPHYSALIN I]
[2]
  Ratio: 5.1
[3]
  IC50: 5.27 µM

## CC1=C(C)C(=O)O[C@@H]([C@]2(C)OC(=O)[C@]34CC[C@H]5[C@@H](CC=C6[C@@H](O)C=CC(=O)[C@@]65C)[C@@H]3CC[C@H]24)C1 [WITHAPHYSALIN J]
[2]
  Ratio: 28.1
[3]
  IC50: 11 µM

## CO[C@@H]1O[C@@](C)([C@H]2CC(C)=C(C)C(=O)O2)[C@H]2CC[C@H]3[C@@H]4CC=C5C(=O)C=CC(=O)[C@]5(C)[C@H]4CC[C@]123 [WITHAPHYSALIN K]
[3]
  IC50: 7.29 µM

## CO[C@H]1O[C@@](C)([C@H]2CC(C)=C(C)C(=O)O2)[C@H]2CC[C@H]3[C@@H]4CC=C5C(=O)C=CC(=O)[C@]5(C)[C@H]4CC[C@]123 [WITHAPHYSALIN L]
[3]
  IC50: 0.65 µM
